Measurements pooled from the literature.
Lines come from different studies, so protocols differ.
Target: Insulin receptor-related protein (INSRR, Homo sapiens, UniProt P14616)

| Compound | observed | mode | method | concentration | measurement | result |
| --- | --- | --- | --- | --- | --- | --- |
| COc1cc(-c2cn(C3CCc4c(F)cccc4N(CC(F)(F)F)C3=O)nn2)ccc1-n1cnc(C)c1 (stereo not shown) | cell-free assay |  | competition with immobilised ligand | 1 µM | remaining binding | 100% |
| O=C(Nc1cnn(-c2csc(C(=O)NC3COC3)c2)c1)Nc1ccccc1Cl | enzyme activity | inhibitor |  | 5 µM | remaining activity | 96% |
| CN([C@@H]1CCc2c(CC(=O)O)c3cc(S(C)(=O)=O)ccc3n2C1)S(=O)(=O)c1ccc(F)cc1 | cell-free assay |  | competition with immobilised ligand | 1 µM | remaining binding | 100% |
| N#CCCc1ccc2c(c1)-c1[nH]c3ccc([N+](=O)[O-])cc3c1CC(=O)N2 | cell-free assay |  |  | 0.5 µM | remaining signal | 99.2% |
| Cc1sc(C(=O)NC2COC2)cc1-n1cc(NC(=O)Nc2c(F)cccc2Cl)cn1 | enzyme activity | inhibitor |  | 10 µM | remaining activity | 71.9% |
| COc1ccc(COc2ccc(Cc3cnc(N)nc3N)cc2OC)cc1 | cell-free assay |  |  | 0.5 µM | remaining signal | 99.4% |
| Cc1ccc(Nc2nccc(N(C)c3ccc4c(C)n(C)nc4c3)n2)cc1S(N)(=O)=O | enzyme activity | inhibitor |  | 10 µM | inhibition | 41% |
| COc1cc(Nc2cnc(C#N)c(O[C@H](C)CN(C)C)n2)ncc1-c1cnn(C)c1 | enzyme activity | inhibitor | radiometric | 1 µM | remaining activity | 103% |
| O=C(O)[C@@H]1[C@@H](Cn2nnc3ccccc3c2=O)CC[C@H]1C(=O)c1ccc(OCCC2CCOCC2)cc1 | cell-free assay |  | competition with immobilised ligand | 1 µM | remaining binding | 100% |
| Oc1cccc(-c2nc(N3CCOCC3)c3oc4ncccc4c3n2)c1 | enzyme activity | inhibitor |  | 10 µM | remaining activity | 89% |
| CC(C)(C)c1nc(-c2cccc(NS(=O)(=O)c3c(F)cccc3F)c2F)c(-c2ccnc(N)n2)s1 | enzyme activity | inhibitor | radiometric | 1 µM | remaining activity | 103% |
| COc1cc2nccc(Oc3ccc(NC(=O)c4c5n(n(-c6ccc(F)cc6)c4=O)CCCC5)cc3)c2cc1OC | enzyme activity | inhibitor |  | 0.1 µM | inhibition | 5% |
| CCN(CC)c1ccc(C2=NNC(=O)CC2C)cc1[N+](=O)[O-] (stereo not shown) | enzyme activity | inhibitor |  | 10 µM | remaining activity | 97% |
| CNC(=O)c1cc(Oc2ccc(NC(=O)Nc3ccc(Cl)c(C(F)(F)F)c3)cc2)ccn1 | enzyme activity | inhibitor |  | 0.3 µM | inhibition | -25% |
| Cc1ccc(C(=O)Nc2ccc(CN3CCN(C)CC3)c(C(F)(F)F)c2)cc1C#Cc1cnc2cccnn12 | cell-free assay |  |  | 23.5 nM | remaining signal | 100% |
| COc1cc2ncnc(Nc3ccc(Oc4ccccc4)cc3C)c2cc1OC | enzyme activity | inhibitor |  | 1 µM | inhibition | 3% |
| CN1CC(Oc2cnc(C#N)cc2-c2ccn3nc(NC(=O)C4CC4)cc3c2)C1 | enzyme activity | inhibitor |  | 1 µM | inhibition | -4% |
| CCOC(=O)c1cc2cc(-c3cc(C(=O)NCc4ccc(C(=O)O)cc4)nn3C)ccc2[nH]1 | cell-free assay |  | competition with immobilised ligand | 0.1 µM | remaining binding | 77% |
| Nc1nc(Nc2ccccc2)sc1C(=O)c1c(F)cccc1F | enzyme activity | inhibitor |  | 10 µM | remaining activity | 24% |
| Cc1nc(Cc2cccc(C(F)(F)F)c2)sc1-c1ccc(C(N)=O)nc1 | cell-free assay |  | competition with immobilised ligand | 1 µM | remaining binding | 100% |
| CCCS(=O)(=O)Nc1ccc(F)c(C(=O)c2c[nH]c3ncc(-c4ccc(Cl)cc4)cc23)c1F | enzyme activity | inhibitor |  | 1 µM | inhibition | < 10% |
| Cc1cnc(NC2CCOCC2)nc1-n1cnc(C(=O)NC(CN)c2cc(F)cc(Cl)c2)c1 (stereo not shown) | enzyme activity | inhibitor | radiometric | 1 µM | remaining activity | 70% |
| CCS(=O)(=O)c1cc2cc(C[C@@](O)(CC(C)(C)c3ccc(F)cc3C(N)=O)C(F)(F)F)[nH]c2cn1 | cell-free assay |  | competition with immobilised ligand | 1 µM | remaining binding | 64% |
| CCN(CC)CCNC(=O)c1c(C)[nH]c(/C=C2\C(=O)Nc3ccc(F)cc32)c1C | enzyme activity | inhibitor |  | 10 µM | inhibition | 78% |
| CC(C)CC(=O)N1CCc2nc(-c3ccc(Br)cc3)nc(N(C)Cc3ccccc3)c2C1 | cell-free assay |  | competition with immobilised ligand | 0.1 µM | remaining binding | 100% |
| Nc1ncnc2occ(-c3ccc(NC(=O)Nc4cc(C(F)(F)F)ccc4F)cc3)c12 | cell-free assay |  |  | 20 µM | remaining signal | 0.85% |
| CC(C)(C)C(=O)c1sc(NC2CCCCC2)nc1N | enzyme activity | inhibitor |  | 10 µM | remaining activity | 93% |
| CC(=O)c1c(NS(C)(=O)=O)c2cc(-c3ccc(Cl)cc3)c(-c3ccc(Cl)cc3Cl)nc2n(C)c1=O | cell-free assay |  | competition with immobilised ligand | 1 µM | remaining binding | 93% |
